In ChEMBL document CHEMBL1132294, “Derivatives of the new ring system indolo[1,2-c]benzo[1,2,3]triazine with potent antitumor and antimicrobial activity” (J Med Chem, 1999):
≈ marks a conversion by molar mass, not a printed value.

Legend:
Candida parapsilosis [1] = assay: Antimycotic activity against Candida parapsilosis was evaluated. MIC was defined as compound concentration at which no macroscopic signs of fungal growth were detected.; type: functional; conditions: Lodderomyces parapsilosis
In short: (§1)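 Yeast inocula from 30 h Sabouraud dextrose broth cultures at 37 °C, diluted to 5×10³ cells/mL. Dermatophyte inocula from 5-day cultures, homogenized and diluted to 0.05 OD₅₉₀/mL. Inocula added to medium with serial dilutions, incubated at 37 °C, read visually at 2 days (yeast) or 3 days (dermatophytes). Mean of at least three experiments.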

[2] = system: Mycobacterium tuberculosis; assay: Antibacterial activity was evaluated against Mycobacterium tuberculosis (clinical isolate 1104); type: functional
In short: (§2)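 Broth microdilution in Middlebrook 7H9 with 0.5% glycerol and 10% OADC, containing serial concentrations of compound (diluted in medium from a DMSO solution). Plates were incubated 9 days at 37 °C, and viable bacteria were read by MTT. MIC is the mean of at least three separate experiments.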

Shigella = assay: Antibacterial activity was evaluated against shigella.; type: functional
In short: (§3)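 Recent clinical isolates grown in nutrient broth, pH 7.2, inoculum 10³ bacterial cells/tube, with serial compound dilutions. […] Mean of at least three separate experiments.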

Aspergillus fumigatus = assay: Antimycotic activity against Aspergillus fumigatus was evaluated as compound minimum inhibitory concentration at which no macroscopic signs of fungal growth were detected.; type: functional
WIL2-NS = assay: Antitumor activity was evaluated against lymphoma cell line Wil2-NS (human splenic B lymphoblastoid cells).; type: functional, cell-based
In short: (§4)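 Exponentially growing leukemia/lymphoma cells resuspended at 1×10⁵ cells/mL in RPMI with serial drug dilutions. Viability by MTT after 4 days at 37 °C. Concentration giving 50% growth inhibition versus untreated controls found by linear regression. Mean of at least three experiments.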

Trichophyton benhamiae = assay: Antimycotic activity against Trichophyton mentagrophytes was evaluated. MIC was defined as compound concentration at which no macroscopic signs of fungal growth were detected.; type: functional, Arthroderma benhamiae; in short: as §1
CCRF-SB = assay: Antitumor activity was evaluated against leukemia cell line CCRF-SB(human acute B lymphoblastic leukemia).; type: functional, cell-based; in short: as §4
ACHN = assay: Antitumor activity was evaluated against human renal adenocarcinoma cell line ACHN.; type: functional, cell-based
In short: (§5)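 Solid-tumour and KB lines: exponentially growing cells seeded at 5×10⁴ cells/mL, allowed to adhere 16 h, then serial drug dilutions added. Viability by MTT after 4 days. Growth expressed as % of untreated controls, 50% inhibitory concentration by linear regression. Untreated cells undergo at least three rounds of multiplication.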

IMR-32 = assay: Antitumor activity was evaluated against human neuroblastoma cell line IMR-32.; type: functional, cell-based; in short: as §5
MT4 = assay: Antitumor activity was evaluated against leukemia cell line MT-4(human CD4+ T cells expressing the TAT gene of HTLV-1).; type: functional, cell-based; in short: as §4
HT-29 = assay: Antitumor activity was evaluated against human colon adenocarcinoma cell line HT-29.; type: functional, cell-based; in short: as §5
MOLT-4 = assay: Antitumor activity was evaluated against leukemia cell line MOLT-4(human acute T lymphoblastic leukemia); type: functional, cell-based; in short: as §4
Candida albicans = assay: Antimycotic activity against Candida albicans was evaluated as minimum inhibitory concentration of compound at which no macroscopic signs of fungal growth were detected; type: functional; in short: as §1
CCRF-CEM = assay: Antitumor activity was evaluated against leukemia cell line CCRF-CEM(human acute T lymphoblastic leukemia).; type: functional, cell-based
In short: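 Exponentially growing leukemia/lymphoma cells resuspended at 1×10⁵ cells/mL in RPMI with serial drug dilutions. Viability by MTT after 4 days at 37 °C. Mean of at least three experiments.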

[3] = system: Mycolicibacterium fortuitum; assay: Antibacterial activity was evaluated against Mycobacterium fortuitum.; type: functional
In short: (§6)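 Mycobacterial suspension (turbidity of 1 McFarland standard, 10⁸ CFU/mL) added to Middlebrook 7H9 with 0.5% glycerol, 10% OADC and serial compound dilutions. Incubated at 37 °C, 1 day for M. smegmatis and M. fortuitum, 9 days for MAC. Viable mycobacteria counted by MTT. MIC given as mean of at least three separate experiments.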

[4] = system: Mycolicibacterium smegmatis; assay: Antibacterial activity was evaluated against Mycobacterium smegmatis; type: functional; in short: as §6
[5] = system: Mycobacterium tuberculosis; assay: Antibacterial activity was evaluated against Mycobacterium tuberculosis (ATCC); type: functional; in short: as §2
Staphylococcus = assay: Antibacterial activity was evaluated against staphylococcus; type: functional; in short: as §3
Mycobacterium = assay: Antibacterial activity was evaluated against MAC (Mycobacterium Avium Complex ); type: functional; in short: as §6
5637 = assay: Antitumor activity was evaluated against human bladder carcinoma cell line 5637.; type: functional, cell-based; in short: as §5
CHO-K1 = assay: Antitumor activity was evaluated against Chinese hamster ovary carcinoma cell line CHO-K1.; type: functional, cell-based; conditions: Cricetulus griseus; in short: as §5
Cryptococcus neoformans = assay: Antimycotic activity against Cryptococcus neoformans was evaluated. MIC was defined as compound concentration at which no macroscopic signs of fungal growth were detected.; type: functional; in short: as §1
Candida tropicalis = assay: Antimycotic activity against Candida paratropicalis was evaluated. MIC was defined as compound concentration at which no macroscopic signs of fungal growth were detected.; type: functional; in short: as §1
HeLa = assay: Antitumor activity was evaluated against human cervix carcinoma cell line HeLa.; type: functional, cell-based; in short: as §5
Salmonella = assay: Antibacterial activity was evaluated against salmonella.; type: functional; in short: as §3
Streptococcus = assay: Antibacterial activity was evaluated against streptococcus.; type: functional; in short: as §3
L1210 = assay: Antitumor activity was evaluated against leukemia cell line L1210 (mouse leukemia).; type: functional, cell-based; in short: as §4
Lymphoblastoid cell = assay: Cytotoxicity was evaluated against lymphoblastoid cell line.; type: functional; conditions: Homo sapiens
Homo sapiens [6] = species: Homo sapiens; assay: In vitro Antiproliferative activity against peripheral blood lymphocytes (PBL) after stimulating PBL with PHA and then resuspending in IL-2-containing medium in the presence of compound.; type: functional
In short: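 PBL from HIV-negative donors, isolated on Ficoll-Hypaque and rested overnight. Stimulated with PHA 2.5 μg/mL for 24 h, diluted to 1×10⁵ cells/mL in medium with PHA, IL-2 50 U/mL and compound. Viable cells counted after 6 days. Mean ±SD of three experiments.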

Candida parapsilosis [7] = assay: Antimycotic activity against Candida parapsilosis was evaluated as compound concentration at which no macroscopic signs of fungal growth were detected; type: functional; conditions: Lodderomyces parapsilosis; in short: as §1
Homo sapiens [8] = species: Homo sapiens; assay: In vitro Antiproliferative activity against peripheral blood lymphocytes (PBL) by treating PBL with compound for 3 days, then stimulating with PHA and then resuspending in compound free medium.; type: functional; conditions: 72 h
In short: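 Resting donor PBL held at 1×10⁶ cells/mL and treated with compound for up to 3 days, then washed. Stimulated with PHA for 24 h, diluted to 1×10⁵ cells/mL in drug-free medium with PHA and IL-2. Viability read after 6 days at 37 °C. Mean ±SD of three experiments.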

O=Nc1c2ccccc2n2nnc3ccccc3c12
MIC (Candida parapsilosis [1]): 19 µM (≈ 4.72 µg/mL)
MIC [2]: 7.4 µM (≈ 1.84 µg/mL)
MIC (Shigella): 25 µM (≈ 6.21 µg/mL)
MIC (Aspergillus fumigatus): 19 µM (≈ 4.72 µg/mL)
IC50 (WIL2-NS): 4.4 µM
MIC (Trichophyton benhamiae): 9.4 µM (≈ 2.33 µg/mL)
IC50 (CCRF-SB): 7.4 µM
IC50 (ACHN): 12 µM
IC50 (IMR-32): 3300 nM
IC50 (MT4): 1400 nM
IC50 (HT-29): 50 µM
IC50 (MOLT-4): 2300 nM
MIC (Candida albicans): 19 µM (≈ 4.72 µg/mL)
IC50 (CCRF-CEM): 7 µM
MIC [3]: > 5 µM
MIC [4]: 2.5 µM (≈ 0.621 µg/mL)
MIC [5]: 4.6 µM (≈ 1.14 µg/mL)
MIC (Staphylococcus): 0.8 µM (≈ 0.199 µg/mL)
MIC (Mycobacterium): 1.2 µM (≈ 0.298 µg/mL)
IC50 5637: 4.2 µM
IC50 (CHO-K1): 45 µM
MIC (Cryptococcus neoformans): 3.1 µM (≈ 0.77 µg/mL)
MIC (Candida tropicalis): 19 µM (≈ 4.72 µg/mL)
IC50 (HeLa): 10 µM
MIC (Salmonella): 25 µM (≈ 6.21 µg/mL)
MIC (Streptococcus): 0.8 µM (≈ 0.199 µg/mL)
IC50 (L1210): 12 µM

Cc1ccc2nnn3c4ccccc4c(N=O)c3c2c1
MIC [2]: 9.2 µM (≈ 2.41 µg/mL)
CC50 (Lymphoblastoid cell): 900 nM
MIC (Shigella): > 200 µM
MIC (Aspergillus fumigatus): > 200 µM
IC50 (WIL2-NS): 0.8 µM
MIC (Trichophyton benhamiae): > 200 µM
IC50 (CCRF-SB): 0.7 µM
IC50 (ACHN): 8.7 µM
IC50 (IMR-32): 2800 nM
IC50 (MT4): 1300 nM
IC50 (HT-29): 3.1 µM
IC50 (MOLT-4): 500 nM
CC50 (Homo sapiens [6]): 500 nM
MIC (Candida albicans): > 200 µM
IC50 (CCRF-CEM): 0.5 µM
MIC [3]: > 5 µM
MIC [4]: > 5 µM
MIC [5]: 9.3 µM (≈ 2.44 µg/mL)
MIC (Staphylococcus): 0.4 µM (≈ 0.105 µg/mL)
MIC (Mycobacterium): 5 µM (≈ 1.31 µg/mL)
IC50 5637: 1.9 µM
IC50 (CHO-K1): 6.5 µM
MIC (Candida parapsilosis [7]): > 200 µM
MIC (Cryptococcus neoformans): > 200 µM
MIC (Candida tropicalis): > 200 µM
IC50 (HeLa): 9.5 µM
MIC (Salmonella): > 200 µM
MIC (Streptococcus): 0.8 µM (≈ 0.21 µg/mL)
IC50 (L1210): 1.7 µM
CC50 (Homo sapiens [8]): 600 nM

COc1ccc2c(c1)c(N=O)c1c3ccccc3nnn21
MIC [2]: 4.5 µM (≈ 1.25 µg/mL)
MIC (Shigella): > 200 µM
MIC (Aspergillus fumigatus): > 200 µM
IC50 (WIL2-NS): 3.7 µM
MIC (Trichophyton benhamiae): > 200 µM
IC50 (CCRF-SB): 5 µM
IC50 (ACHN): 14 µM
IC50 (IMR-32): 2300 nM
IC50 (MT4): 1100 nM
IC50 (HT-29): > 50 µM
IC50 (MOLT-4): 1300 nM
MIC (Candida albicans): > 200 µM
IC50 (CCRF-CEM): 7.2 µM
MIC [3]: > 5 µM
MIC [4]: > 5 µM
MIC [5]: 5.3 µM (≈ 1.47 µg/mL)
MIC (Staphylococcus): 0.2 µM (≈ 0.0557 µg/mL)
MIC (Mycobacterium): 2.5 µM (≈ 0.696 µg/mL)
IC50 5637: 6 µM
IC50 (CHO-K1): > 50 µM
MIC (Candida parapsilosis [7]): > 200 µM
MIC (Cryptococcus neoformans): > 200 µM
MIC (Candida tropicalis): > 200 µM
IC50 (HeLa): 11 µM
MIC (Salmonella): > 200 µM
MIC (Streptococcus): 0.1 µM (≈ 0.0278 µg/mL)
IC50 (L1210): 13 µM
